Assay results: ChEMBL document CHEMBL4513216, “Probing the Open Global Health Chemical Diversity Library for Multistage-Active Starting Points for Next-Generation Antimalarials” (ACS Infect Dis, 2020)

test: Toxicity liver stage against HepG2, at 10uM; format: cell-based; set-up: test concentration 10 uM, cell line HepG2-A16-CD81EGFP; settings: human, HepG2-A16-CD81EGFP cells; read-out: INHIBITION
How it was run: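 Uninfected HepG2-A16-CD81EGFP cells, 3 × 10^3 per well, 1536-well, plated on prespotted compound at 10 μM final, parasite-free screening media added to match infected plates; puromycin 10 μM positive, DMSO 0.5% negative; run in parallel with 48 h PbLuc assay at 37 °C, 5% CO2; viability by CellTiter-Glo luminescence, normalized to controls.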

| Structure (SMILES) | cytotoxicity at 10 µM [%] |
| --- | --- |
| Cn1c(=O)oc2cc(S(=O)(=O)N3CCC(c4ccccc4)C3)c(Cl)cc21 (stereo not given) | 12.4 |
| CCOC(=O)CN1C(=O)CN(S(C)(=O)=O)CCC(OC)c2ccccc21 (stereo not given) | 1.5 |
| COc1ccc2c(ccn2CC(=O)NC[C@@H]2CCCN3CCCC[C@H]23)c1 | -4.56 |
| COc1ccccc1OCC(=O)N1CCC[C@]2(C[C@@H](OC)CO2)C1 | 1.04 |
| Cc1cccc(-c2nccnc2C2CCN(C)CC2)c1C | 2.14 |
| Cc1nc(-c2ccc(F)cc2)cc(C2CCNCC2)n1 | 8.1 |
| CCCN1C[C@H](NC(=O)c2ccccc2F)[C@@H](c2ccc(OC)cc2)C1 | -41.8 |
| N[C@@H]1CCC[C@@H](Oc2ccc(F)cc2Oc2ccccc2)[C@@H]1O | -7.39 |
| OC1(Cn2ccc3ncccc32)CCN(Cc2cc(F)cc(F)c2)CC1 | -5.41 |
| Cc1ncsc1-c1nnc(C2CCN(Cc3cccc(F)c3F)CC2)o1 | -15.8 |
| Cc1ccc(CCN2CCCC23Cc2ccccc2CNC3=O)cc1 (stereo not given) | 7.41 |
| CCc1cc2c(N3CCCC(c4cc(C(N)=O)[nH]n4)C3)ncnc2s1 (stereo not given) | 3.25 |
| CCC(=O)c1cccc(S(=O)(=O)NC(C)C#N)c1 (stereo not given) | 3.73 |
| CC(O)CN(C(=O)NC1CC1)C(C)C (stereo not given) | 13.1 |
| CCSCCOC(=O)CCCc1ccc2c(c1)CC(=O)N2 | 6.34 |
| Cc1ccc(C(=O)N2CCOCC2C(N)=O)c(F)c1 (stereo not given) | 3.72 |
| CC(C)N(CC(=O)Nc1cccc(C#N)c1)C1CC1 | -7.16 |
| CS(=O)(=O)Cc1noc(CN(Cc2ccco2)c2ccccc2)n1 | -8.3 |
| Cc1occc1C(=O)NCC(=O)NCCCOc1ccc(F)cc1 | -45.1 |
| CC(C)n1cc(CN2CCCN(C(=O)C3(C)CCOCC3)CC2)cn1 | -48.2 |
| Cc1cccc(S(=O)(=O)NC(=O)CN(C)Cc2ccccc2)c1 | -14.3 |
| O=C(NCCNC1CCN(c2nccs2)CC1)c1cccs1 | 5.73 |

| Structure (SMILES) | cytotoxicity at 10 µM [%] |
| --- | --- |
| Cc1cc(CNCC2(O)CCOCC2)ccc1Br | -0.378 |
| O=C(Cc1cccs1)NCC1(O)CCSC1 (stereo not given) | -9.66 |
| CC1CCN(CC2CCCN(C(=O)Nc3ccccn3)C2)CC1 (stereo not given) | -9.85 |
| Cc1ccc(NCCNC(=O)C2Cc3cc(C)c(C)cc3O2)nn1 (stereo not given) | 3.34 |
| CCc1noc(CN(C)C(=O)c2ccnc(OC3CCC3)c2)n1 | 4.86 |
| CC(C#N)CSc1ccccc1NCC(=O)NC1CCCCC1 (stereo not given) | 9.37 |
| CC(C)COCCC(=O)NCc1cn2cc(Br)ccc2n1 | 4.26 |
| COc1ncccc1C(=O)N1CCCC(n2ccnc2C)C1 (stereo not given) | -7.41 |
| COCCOCC(=O)Nc1ccc(F)cc1C | 12.8 |
| Cc1c(C(N)=O)sc2nc(C(F)(F)F)ccc12 | -3.33 |
| CC(C)S(=O)(=O)CC(=O)N(Cc1ccsc1)c1ccccc1 | -5.24 |
| CN1CCN(CCCN(C)S(=O)(=O)CC2CCCCC2)CC1 | -10.1 |
| CC(CCNC(=O)NCCc1ccc(S(N)(=O)=O)cc1)c1ccccc1 (stereo not given) | -17.4 |
| N#Cc1cccc(OCC(=O)N(Cc2ccsc2)C2CC2)c1 | -50.2 |
| O=C(NC1CCN(c2ncccn2)CC1)c1cc2c(cc1O)CCCC2 | 8 |
| COc1cc(CN(C)Cc2cccnc2)c(SC)cc1OC | 2.3 |
| COCCNC(=O)c1ccc2c(=O)n3c(nc2c1)CCCCCC3 | -46.3 |
| CCC(C(=O)Nc1ccc2cn(CC)nc2c1)N1CCCC1=O (stereo not given) | -46.7 |
| CO[C@H]1CN(C(=O)OC(C)(C)C)CC1NCc1cccn1C (stereo not given in full) | -44 |
| CN1CC(C(=O)NCc2cccnc2OCc2ccccc2)CC1=O (stereo not given) | 4.44 |
| CC(=O)N1CCCN(C2CCCCc3ccccc32)CC1 (stereo not given) | -48.6 |
| Cc1cc(NC(=O)C(C)N2CCN(c3ccc(C#N)cc3F)CC2)no1 (stereo not given) | 6.16 |

| Structure (SMILES) | cytotoxicity at 10 µM [%] |
| --- | --- |
| CCOc1ccc(CN(CCC#N)CCN2CCOCC2)cc1OC | -9.98 |
| O=C(CCc1ccsc1)NS(=O)(=O)Cc1ccon1 | -12.6 |
| COc1cccc(CSCC(=O)NCc2cccnc2)c1 | -46.3 |
| CN(CC(=O)N(C)C1CCCCC1)Cc1nc2c(cnn2C)c(=O)[nH]1 | 9.12 |
| Fc1cc(CNCc2ccc3c(c2)CCO3)ccc1N1CCOCC1 | -7.24 |
| Cc1ccc(CNCC2Cn3nncc3CO2)s1 (stereo not given) | -99.4 |
| O=C(c1cscn1)N1CC[C@H]2[C@@H]1CCC(=O)N2c1ccccc1 | -68.8 |
| Cc1ccoc1C(=O)N1C[C@@H](OCC2CC2)[C@H]2OCCC[C@H]21 | 5.86 |
| NC(=O)N1CCC2(CC1)CN(c1ccsc1)C(=O)CO2 | 10.7 |
| O=C1[C@@H]2CCN(Cc3ccncc3)C[C@@H]2OCCN1c1ccccc1 | -1.06 |
| C[C@H](O)CNc1cc(-c2ccncc2)ncn1 | -11.1 |
| CNC(=O)c1cn2cc(-c3cccc(Cl)c3)n(CC3CC3)c(=O)c2n1 | -37.4 |
| CCN1CC(C(=O)N2CCc3cc(C(N)=O)n(C)c3C2)CCC1=O (stereo not given) | -44.6 |
| CC(C)c1nnc2n1CCN(Cc1ccc3c(c1)OCO3)CC2 | 1.67 |
| O=C(C1CCOCC1)N1CCOC(CC2CCCCC2)C1 (stereo not given) | -5.56 |
| Cc1cc(C)c2c(c1)C(CC(=O)O)C(=O)N2 (stereo not given) | 7.16 |
| c1ccc(-c2ncn(CCCN3CCOCC3)c2-c2ccncc2)cc1 | -7.64 |
| CCNC(=O)[C@@H]1C[C@@H](NC(=O)c2cc(C)on2)CN1Cc1ccccn1 | -6.78 |
| Cc1[nH]c2ccc(CNc3cc(C(=O)NC(C)C)ccn3)cc2c1C | 16.2 |
| Cc1n[nH]c(CCC(=O)N2CCOC(Cc3ccc(F)cc3)C2)c1C (stereo not given) | -40.4 |
| CCOC(=O)N[C@H]1C[C@@H](C(=O)NCCc2cccc(Cl)c2)N(C)C1 | -3.79 |
| Cc1ccc([C@@H]2CN(S(=O)(=O)Cc3ccccc3)C[C@H]2N(C)C)cc1 | -2.85 |

| Structure (SMILES) | cytotoxicity at 10 µM [%] |
| --- | --- |
| CNC(=O)[C@@H]1C[C@@H](N)CN1Cc1ccc2cccc(OC)c2n1 | 0.719 |
| CN(C)c1nc(NCCCN2CCc3ccccc32)ncc1F | 27.3 |
| CC(=O)Nc1ccc(CNC(=O)CNCc2sc(C)nc2C)cc1 | 6.95 |
| CSCc1nc(CNC(=O)c2cnn(C(C)C)c2)cs1 | 1.98 |
| CC(C)N(C(=O)c1ccccc1-c1nc2c([nH]1)CCNC2)C(C)C | -45 |
| Cc1nnsc1CN(C)Cc1ccc(C(=O)Nc2sccc2C#N)cc1 | 4.06 |
| O=C1CN(Cc2cn(CC3CCCN(C4CCSCC4)C3)nn2)CCN1 (stereo not given) | -49.3 |
| CCc1nc(CNc2cc(C)nc(-c3cccnc3)n2)cs1 | -63.6 |
| Cc1nc[nH]c1-c1nccn1CCN1CCOC1=O | -5.58 |
| COc1ccc2nc(CCNC(=O)c3cc(CC(C)C)no3)[nH]c2c1 | 0.808 |
| CC(C)n1ccnc1CNC(=O)c1cccc(CCC(C)(C)O)c1 | -36.4 |
| COc1cc(N2CCCC(c3nccn3Cc3ccncc3)C2)ncn1 (stereo not given) | -6.82 |
| CC(C)CN1CCc2[nH]cnc2C12CCN(C(=O)c1ccccn1)CC2 | -11.6 |
| CC(C)[C@H]1CN(C2Cc3ccccc3C2)C[C@@H]1NS(=O)(=O)N(C)C | 1.52 |
| CCCc1cc(C(=O)N2C[C@H](O)[C@@H](N3CCCC3)C2)ccn1 | 5.92 |
| COc1cccc(Cc2nc3c([nH]2)CC(C)(C)CNC3=O)c1OC | -2.88 |
| CNC(=O)c1[nH]nc2c1CN(c1cc(C3CCCNC3)nc(C)n1)CC2 (stereo not given) | -51.8 |
| Oc1ccc(-c2c(-c3ccccc3)ncn2C2CCNC2)cc1 (stereo not given) | -45.3 |
| COc1cccc(C(=O)N2CCN(C(=O)CCn3ccnc3)CC2)c1 | 10.3 |
| CCc1nc(N)sc1C(=O)N1CCCC(CCc2ccccc2C)C1 (stereo not given) | 6.46 |
| Fc1ccccc1-c1noc2c1CN(CC1CC1)CC2 | -15.4 |
| CC(C)n1ccnc1CN1CCCN(C(=O)c2cscn2)CC1 | -1.63 |

| Structure (SMILES) | cytotoxicity at 10 µM [%] |
| --- | --- |
| CN(Cc1nc2ccccc2o1)CC1CCCN1c1cccnn1 (stereo not given) | -9.45 |
| Cc1cn2c(n1)CCC(NC(=O)CCC(F)(F)F)C2 (stereo not given) | -9.12 |
| Cc1ccc(CNC(c2ccccc2)c2nccn2C)cc1C (stereo not given) | 0.323 |
| Cn1nccc1CNC(=O)Nc1cc(C(F)(F)F)c[nH]c1=O | 1.04 |
| CC(C)(C)CC(=O)NCCn1nc(C2CCNC2)c2cccnc21 (stereo not given) | -0.00173 |
| O=C1CC[C@H]2[C@H](CCN2C(=O)C2CCOC2)N1Cc1ccncc1 (stereo not given in full) | 6.67 |
| c1cnc(N2CCCC3(CCN(CC4CCC4)C3)C2)nc1 (stereo not given) | -82.8 |
| Cc1ccc(CN2CCC3(C2)C(=O)N(CC2CC2)c2ccccc23)s1 (stereo not given) | 13.4 |
| CCCN1CCC(c2nc3ccc(-c4ccccc4)cn3n2)CC1 | -129 |
| Cc1cncc(C(=O)N2CC[C@@]3(C[C@H](NS(C)(=O)=O)CCO3)C2)c1 | -73.6 |
| c1ccc(OCC2C[C@@H]3[C@@H](C2)OCCN3Cc2ccoc2)nc1 (stereo not given in full) | -0.514 |
| O=S(=O)(c1ccccc1)N1CCC2(CCCN2Cc2cccnc2)C1 (stereo not given) | -73.5 |
| CN1[C@H](Cn2cncn2)C[C@@H]2CN(Cc3ccsc3)CC[C@@H]21 | -118 |
| CNC(=O)C1Cn2ccnc2C2(CCN(Cc3nccs3)CC2)O1 (stereo not given) | -67.2 |
| CN1CCN(C2COC3(CCN(Cc4ccsc4)CC3)C2)CC1 (stereo not given) | -77.1 |
| Cc1ccc(CN2CCn3c(CNC(=O)c4cccn4C)cnc3C2)s1 | 1.82 |
| Cn1nc(CN2CCCC2)c2c1CN(c1cnccn1)CC2 | -95.3 |
| COCCN1CCC12CCN(C(=O)c1ccc(C)nc1)C2 (stereo not given) | -102 |
| Cc1ccc(CN2CC[C@H]3OCC[C@@]3(COCC(=O)N(C)C)C2)s1 | -97.8 |
| O=C(C1CC1)N1CCc2ccccc2C12CCNCC2 | 5.35 |
| Cc1ccc(CN2CCc3onc(C(=O)NCCN(C)C)c3C2)o1 | 5.9 |
| Cc1ccccc1C(=O)N1C[C@@H]2C(CN(C)CCc3ccccn3)[C@@H]2C1 (stereo not given in full) | -54.9 |
